Bioassay records as filed in PubChem BioAssay.
Only some compounds are listed: those with a hit (about 5.8% of all), similar ones and a draw of the others.
Pf Dd2 growth: P. falciparum Dd2 growth inhibitors, primary screen, SYBR Green fluorescence, single dose replicates. 72 h; stronger effect = lower value. activity change, % at 10 µM. 2.3% of 94,000 active; in the data active means activity change below about -80%; inconclusive means no clear call, values can overlap the other calls
T cruzi growth-1: T. cruzi intracellular proliferation inhibitors, primary screen, cell-based, beta-gal Tulahuen parasites, NIH3T3 host, luminescence | T. cruzi beta-gal in NIH3T3, GalScreen luminescence, 90 h | inhibition, % at 8.34 µM | 5.9% of 77,000 active | AID 624255, 2012;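 active means mean inhibition above about 93%, with at least 55% of replicates each passing it, limit read from the data, passing the limit was not always enough; inconclusive means only one of those two conditions holds; inactive means neither condition holds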
KDM4C inh: inhibitors of GASC-1 (KDM4C) histone demethylase, primary screen, biochemical, single concentration HTS; GST-KDM4C 2-372, H3K9me3 peptide, LANCE TR-FRET; inhibition, % at 12.5 µM; 0.15% of 96,000 active; AID 720574, 2013;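 active means mean replicate inhibition above about 25%, with at least 55% of replicates also reaching it, limit read from the data, passing the limit was not always enough; inconclusive means only one of those two conditions met; inactive means neither condition met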
Target sequence (Q9H3R0 2-372 limits assumed): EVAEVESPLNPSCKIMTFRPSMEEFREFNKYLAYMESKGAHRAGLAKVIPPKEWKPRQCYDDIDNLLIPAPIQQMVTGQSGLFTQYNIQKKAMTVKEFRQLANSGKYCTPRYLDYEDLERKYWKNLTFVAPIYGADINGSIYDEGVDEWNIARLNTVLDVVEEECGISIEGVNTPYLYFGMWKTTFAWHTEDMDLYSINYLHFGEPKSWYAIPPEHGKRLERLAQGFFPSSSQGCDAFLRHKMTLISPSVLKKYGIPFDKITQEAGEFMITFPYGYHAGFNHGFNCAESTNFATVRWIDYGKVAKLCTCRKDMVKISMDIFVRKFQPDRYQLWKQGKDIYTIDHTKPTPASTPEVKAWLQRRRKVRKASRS
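Material: GST-tagged GASC-1 (JMJD2C) catalytic fragment, aa 2-372 / Quantity: enzyme final amount 10 nM / Medium: HEPES buffer, pH 7.5, plus ascorbate / Doses: one test concentration per compound / Incubation: 30 min reaction, 60 min detection, RT / Measured by: LANCE TR-FRET / Read-out: inhibition from TR-FRET ratio decrease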
IDH1 mut inh: inhibitors of IDH1 R132H reductase, primary screen, biochemical, plate reader, single point; Isocitrate dehydrogenase [NADP] cytoplasmic (Homo sapiens), O75874; diaphorase/resazurin fluorescence, 60 min; inhibition, % at 10 µM; 0.18% of 70,000 active; AID 624101, 2012; in the data active means inhibition above about 34%; inconclusive means no clear call, values can overlap the other calls; inactive means below about 11%;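 further: 0% = DMSO and 100% = no enzyme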
Target sequence (O75874 whole entry R132H): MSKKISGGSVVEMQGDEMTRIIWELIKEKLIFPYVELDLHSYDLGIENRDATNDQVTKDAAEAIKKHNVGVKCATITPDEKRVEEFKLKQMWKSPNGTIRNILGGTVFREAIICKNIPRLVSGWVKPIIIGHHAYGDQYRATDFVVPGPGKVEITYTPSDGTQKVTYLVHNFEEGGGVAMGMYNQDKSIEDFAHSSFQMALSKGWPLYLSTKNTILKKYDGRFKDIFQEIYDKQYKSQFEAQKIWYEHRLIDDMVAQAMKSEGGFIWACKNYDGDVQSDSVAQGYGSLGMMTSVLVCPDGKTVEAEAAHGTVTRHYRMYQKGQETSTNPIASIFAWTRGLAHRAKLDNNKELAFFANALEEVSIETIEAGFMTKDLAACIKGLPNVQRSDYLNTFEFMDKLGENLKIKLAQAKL
T cruzi growth-2: T. cruzi intracellular proliferation inhibitors, confirmation, cell-based, NIH3T3 host, beta-gal parasite, luminescence, cherry-pick. shares compounds with T cruzi growth-1. T. cruzi beta-gal in NIH3T3, GalScreen luminescence, 90 h. inhibition, % at 8.35 µM. 72% of 5,600 active. AID 651739, 2012;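 active means mean replicate inhibition above about 95% and at least 55% of replicates individually reaching it, limit read from the data; inconclusive means only one of the two criteria is met; inactive means neither criterion is met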
T cruzi growth-3: inhibitors of intracellular T. cruzi replication, confirmation, NIH3T3 host cells, beta-gal parasites, cherry-pick, set 2; T. cruzi beta-gal in NIH3T3, GalScreen luminescence, 90 h; shares compounds with T cruzi growth-1; AID 651740, 2012; inhibition, % at 2.09 µM; 21% of 5,600 active;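 active means mean inhibition above about 95%, with at least 55% of replicates also reaching it, limit read from the data; inconclusive means meets just one of the two conditions; inactive means meets neither condition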;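 further: plate controls were neutral control median for no effect and positive control median for full effect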
3T3 cytotox: cytotoxicity in mouse NIH/3T3 fibroblasts, confirmation, cytotoxicity control for T. cruzi proliferation inhibitor project, cell-based, cherry-pick, single point | shares compounds with T cruzi growth-1 | NIH/3T3 viability, CellTiter-Glo ATP luminescence, 90 h | cytotoxicity (signal decrease), % at 8.35 µM | 14% of 5,600 active | AID 651742, 2012;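 active means mean signal decrease across replicates above about 35% based on untreated-well scatter, with enough replicates individually passing, limit read from the data; inconclusive means no rule stated though some were filed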;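 further: 0% = median of neutral control wells and 100% = median of positive control wells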
NIH3T3 tox 2: NIH/3T3 fibroblast cytotoxicity, confirmation, cytotoxicity control, cell-based, cherry-pick, single point, set 2; AID 651744, 2012; NIH/3T3 viability, CellTiter-Glo ATP luminescence, 90 h; inhibition, % at 24.9 µM; 56% of 5,600 active; shares compounds with T cruzi growth-1;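 active means mean loss of cell viability signal at or above a set limit, and enough replicates individually reaching it; inconclusive means meets only the mean limit or only the replicate share; inactive means meets neither condition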;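 further: 0% = median of neutral control wells and 100% = median of positive control wells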
Active calls of the source: *; ? = inconclusive; nt = no result given.

SMILES | Pf Dd2 growth | T cruzi growth-1 | KDM4C inh | IDH1 mut inh | T cruzi growth-2 | T cruzi growth-3 | 3T3 cytotox | NIH3T3 tox 2
C[C@@H]1CN([C@H](C)CO)C(=O)Cc2cc(NC(=O)Nc3cccc4ccccc34)ccc2O[C@H]1CN(C)Cc1ccc(Oc2ccccc2)cc1 | 16 | 96* | -2 | 0 | 107* | 80 | 9 | 12
C[C@H]1CCCCO[C@H](CN(C)C(=O)NC2CCCCC2)[C@@H](C)CN([C@@H](C)CO)C(=O)c2cc(NS(=O)(=O)c3ccccc3)ccc2O1 | -67 | 103* | -2 | nt | 67 | 16 | -32 | -6
CC(C)NC(=O)N(C)C[C@H]1Oc2c(NC(=O)Nc3ccc(C(F)(F)F)cc3)cccc2C(=O)N([C@@H](C)CO)C[C@@H]1C | -10 | ? | 0 | nt | 65 | 24 | 27 | 57*
COc1ccc(-c2ccc([C@H]3[C@H](CO)N4CCCCN(C(=O)c5ccc6c(c5)OCO6)C[C@@H]34)cc2)cc1 | -47 | 111* | -1 | nt | 100* | 62 | 32 | 90*
C[C@@H]1CN([C@H](C)CO)C(=O)c2cccc(NC(=O)Nc3ccc(C(F)(F)F)cc3)c2O[C@H]1CN(C)Cc1ccc(Oc2ccccc2)cc1 | -3 | 121* | -1 | -1 | ? | 91 | -4 | 104*
C[C@@H]1CCCCO[C@H](CN(C)C(=O)Nc2ccc(C(F)(F)F)cc2)[C@H](C)CN([C@@H](C)CO)C(=O)c2cc(NC(=O)NC3CCCCC3)ccc2O1 | -71 | 117* | -1 | 0 | 110* | 83 | 7 | ?
CO[C@H](CN(C)C(=O)Nc1ccc(C(F)(F)F)cc1)[C@@H](C)CN(Cc1ccccc1Cl)[C@@H](C)CO | -50 | 101* | -2 | 0 | 101* | 77 | 47* | 104*
COc1ccc(-c2noc(CN(C(C)C)S(=O)(=O)c3ccccc3)n2)cc1 | nt | nt | nt | -1 | nt | nt | nt | nt
CO[C@@H]1CN(C)C(=O)c2ccc(NC(=O)C3CC3)cc2OC[C@@H](C)N(C(=O)c2ccccn2)C[C@@H]1C | -18 | 40 | -1 | 0 | nt | nt | nt | nt
Cc1ccc(-c2ccc([C@H]3[C@H]4CN(C(=O)Nc5ccccc5)CCCCN4[C@H]3CO)cc2)cc1 | 17 | 109* | -2 | nt | 107* | 43 | 21 | 91*
Cc1ccccc1C(C#N)C(CC#N)c1ccccc1 (stereo not given) | nt | nt | nt | -1 | nt | nt | nt | nt
Cc1ccccc1-c1ccc2c(c1)O[C@H](CN(C)Cc1ccncc1)[C@@H](C)CN([C@@H](C)CO)S2(=O)=O | ? | 97* | -1 | 45* | 99* | 99* | 41* | 105*
CC1(C)CC(=O)c2c(O)cc(OCC(=O)c3cccc([N+](=O)[O-])c3)cc2O1 | nt | nt | nt | 0 | nt | nt | nt | nt
C[C@H]1CN([C@@H](C)CO)C(=O)c2cc(C#Cc3ccccc3F)cnc2O[C@@H]1CN(C)C(=O)c1ccc2c(c1)OCO2 | -82* | 125* | 1 | nt | 110* | 42 | 33 | 37*
COc1ccc(OC)c(NC(=O)CSc2nnc(-c3ccc(F)cc3)n2C)c1 | nt | nt | nt | 0 | nt | nt | nt | nt
COC(=O)COc1c(Br)cc(C2C3=C(CCCC3=O)NC3=C2C(=O)CCC3)cc1OC | nt | nt | nt | 0 | nt | nt | nt | nt
N#Cc1ccccc1NC(=O)CS(=O)(=O)Cc1ccccc1 | nt | nt | nt | 0 | nt | nt | nt | nt
COc1ccc(OC)c(-c2cc(C(=O)NCCc3ccccc3OC)c3ccccc3n2)c1 | nt | nt | nt | 0 | nt | nt | nt | nt
COc1ccc(C)cc1NC(=O)CN(c1cccc(F)c1)S(C)(=O)=O | nt | nt | nt | 0 | nt | nt | nt | nt
C[C@@H]1CN([C@@H](C)CO)S(=O)(=O)c2ccc(-c3ccncc3)cc2O[C@@H]1CN(C)C(=O)c1cccc(F)c1 | -16 | 90 | 0 | 7 | nt | nt | nt | nt
CCCC#Cc1ccc([C@H]2[C@H]3CN(Cc4ccncc4)CCCCN3[C@H]2CO)cc1 | -25 | 95* | -1 | nt | 105* | 56 | 42* | 81*
N#C[C@@H]1[C@@H](c2ccc(C#CC3CC3)cc2)[C@H](CO)N1C(=O)Cc1ccccn1 | -57 | 99* | -2 | nt | 104* | 75 | ? | 1
CC(Oc1ccc(Cl)cc1Cl)C(=O)Nc1cc(C(F)(F)F)ccc1N1CCOCC1 (stereo not given) | nt | nt | nt | 0 | nt | nt | nt | nt
CO[C@H]1CN(C)C(=O)c2cc(NC(=O)c3nc4ccccc4s3)ccc2OC[C@@H](C)N(Cc2ccncc2)C[C@H]1C | nt | 94 | 0 | 10 | nt | nt | nt | nt
C[C@@H]1CCCCO[C@@H](CN(C)CC2CCCCC2)[C@H](C)CN([C@H](C)CO)C(=O)c2cc(NC(=O)Nc3ccc(F)cc3)ccc2O1 | -90* | 105* | 0 | 2 | 95* | 112* | 21 | 102*
SMILES | Pf Dd2 growth | T cruzi growth-1 | KDM4C inh | IDH1 mut inh | T cruzi growth-2 | T cruzi growth-3 | 3T3 cytotox | NIH3T3 tox 2
C[C@@H]1CN([C@@H](C)CO)C(=O)Cc2cc(NC(=O)c3ccncc3)ccc2O[C@@H]1CN(C)Cc1ccc(Oc2ccccc2)cc1 | -11 | 100 | 0 | nt | nt | nt | nt | nt
COc1ccccc1C#Cc1ccc2c(c1)O[C@@H](CN(C)Cc1ccccc1)[C@H](C)CN([C@H](C)CO)S2(=O)=O | -74 | 118* | -1 | 0 | ? | 112* | 45* | 106*
COc1ccc(Cl)cc1NC(=O)CN(Cc1ccccc1)S(C)(=O)=O | nt | nt | nt | 0 | nt | nt | nt | nt
O=C(CC1CCOCC1)Nc1ccc(I)cc1 | nt | nt | nt | 0 | nt | nt | nt | nt
COc1ccc(S(=O)(=O)N(C)C[C@H]2Oc3ccc(NC(=O)Nc4ccc(C(F)(F)F)cc4)cc3C(=O)N([C@@H](C)CO)C[C@H]2C)cc1 | 11 | ? | -4 | 0 | 99* | 60 | 45* | 81*
COc1cccc(NC(=O)N(C)C[C@H]2Oc3ncc(C#Cc4ccc(F)cc4)cc3C(=O)N([C@H](C)CO)C[C@@H]2C)c1 | -36 | 80 | -2 | -1 | nt | nt | nt | nt
